# ASAP1 GAP inh: inhibitors of human ASAP1 ArfGAP activity, primary screen, biochemical, fluorescence polarization. AID 624377, 2012. inhibition, % at 16.5 µM. ASAP1-stimulated ARF1 GTP hydrolysis, GDP FP detection. Arf-GAP with SH3 domain, ANK repeat and PH domain-containing protein 1 (Homo sapiens), …. hit rate 0.19% among 360,000; in the data active = inhibition above about 25%;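 note: 0% = vehicle with enzyme and substrate and 100% = no enzyme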
# Target sequence (Q9ULH1 325-724 limits assumed): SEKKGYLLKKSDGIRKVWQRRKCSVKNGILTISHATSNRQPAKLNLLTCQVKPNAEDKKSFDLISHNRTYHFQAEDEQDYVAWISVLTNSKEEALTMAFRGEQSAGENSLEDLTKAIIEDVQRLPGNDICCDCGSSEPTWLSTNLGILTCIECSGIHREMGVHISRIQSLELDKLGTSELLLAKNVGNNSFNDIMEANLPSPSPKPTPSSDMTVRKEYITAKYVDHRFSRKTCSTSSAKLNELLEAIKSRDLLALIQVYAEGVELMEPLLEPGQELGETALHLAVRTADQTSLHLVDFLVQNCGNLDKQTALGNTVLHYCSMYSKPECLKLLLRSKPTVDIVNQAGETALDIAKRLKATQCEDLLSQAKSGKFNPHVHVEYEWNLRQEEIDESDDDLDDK
# NadD inh: inhibitors of S. aureus NadD, primary screen, biochemical, colorimetric, uHTS. Nicotinate-nucleotide adenylyltransferase NadD (Staphylococcus aureus N315). purified NadD enzyme, colorimetric absorbance read-out. inhibition, % at 20 µM. hit rate 0.78% among 360,000; in the data active = inhibition above about 26%
# ARFGAP1 inh: inhibitors of rat ARFGAP1 GAP activity, primary screen, biochemical, fluorescence polarization, GDP tracer; ADP-ribosylation factor GTPase-activating protein 1 (Rattus norvegicus), Q62848; Arfgap1-stimulated ARF1 GTP hydrolysis, GDP FP detection; inhibition, % at 16.5 µM; hit rate 0.26% among 360,000;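 active = inhibition above a per-plate limit, mean inhibition of low control wells plus 3 SD, cut at about 25% in these data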;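 note: 0% = DMSO wells with enzyme and 100% = wells lacking Arfgap1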
# Target sequence (Q62848 1-136 limits assumed): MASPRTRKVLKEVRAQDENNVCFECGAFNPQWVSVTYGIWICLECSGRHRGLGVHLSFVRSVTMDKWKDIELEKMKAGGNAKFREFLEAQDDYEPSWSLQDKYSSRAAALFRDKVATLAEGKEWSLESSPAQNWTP
#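 System: truncated rat Arfgap1 GAP domain / Benchmarks: high control wells lacking Arfgap1, low control full reaction with DMSO / Times: compound-enzyme preincubation 20 min, reaction 120 min, detection 60 min, 25 °C / Repeats: one replicate per compound / Also added: human ARF1(Δ1-17)-GTP substrate / Measured by: Tracer-displacement fluorescence polarization with EDTA stop, 620/688 nm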
# rCAG RNA binder: binders of r(CAG) RNA repeats, primary screen, biochemical, fluorescence | AID 651821, 2012 | inhibition, % at 3 µM | r(CAG) RNA repeat, TO-PRO-1 dye displacement fluorescence | hit rate 1.3% among 370,000;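 active = inhibition above the plate cutoff, the mean of all test compounds on that plate plus 3 SD, cut at about 35% in these data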;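 note: 0% = DMSO alone and 100% = 100 µM mitoxantrone as full dye displacement; higher means more dye released from RNA so lower well fluorescence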
# * marks the source's active call; other numbers are inactive results; . = no result shown. Shown are actives, neighbours in structure and some others; about 2.2% of the full set was active somewhere.
SMILES,ASAP1 GAP inh,NadD inh,ARFGAP1 inh,rCAG RNA binder
N=C1/C(=C/c2ccc(-c3cccc(C(=O)O)c3)o2)C(=O)N=C2SC=C(c3ccccc3)N12,-5.8,60.9*,-18.2,81.3*
CCOc1ccc(-c2nn(-c3ccccc3)cc2/C=C2\SC(N)=NC2=O)cc1C,-0.9,31.6*,4.2,6.4
COc1ccc(Cn2cc(COC(=O)NCC(C)C)nn2)cc1,.,.,.,2.8
Cc1ccc(S(=O)(=O)c2c(N)n(/N=C/c3ccco3)c3nc4ccccc4nc23)cc1,-2.4,25.0,-15.1,19.7
NC(=O)[C@@H]1CCCCNc2c(I)cc([N+](=O)[O-])cc2C(=O)N[C@@H](CCC(=O)O)C(=O)N[C@@H](CO)C(=O)N1,8.3,8.3,-7.9,46.0*
O=C(O)c1cccc(C(=O)O)c1S(=O)Cc1ccccc1 (centres undefined),16.5,.,-1.3,2.5
Cc1ccc(-c2nc3ccccc3[nH]2)cc1NC(=O)c1ccc2c(c1)OCO2,-7.4,2.0,11.3,9.7
O=C1NN(c2ccccc2)C(=O)/C1=C/c1ccc(Sc2ccc(Cl)cc2)o1,11.7,52.4*,-5.6,31.0
COc1ccc(-n2c(Cc3cccn3C)nnc2SCC(=O)N2CCOCC2)cc1,10.6,-0.5,4.0,7.2
Cc1ccc(SC(CC(=O)c2ccc(F)cc2)C(=O)O)cc1 (centres undefined),-7.9,-8.1,1.4,1.3
COc1ccc(C2SCC(C(=O)O)N2C(C)=O)cc1OC (centres undefined),-1.9,-3.5,26.8*,3.3
O=C(Nc1ccc(O)cc1)c1ccc2c(c1)C(=O)N(Cc1ccco1)C2=O,-0.3,-4.8,-10.9,14.4
COc1ccc([C@H]2Oc3cc(O)cc(O)c3C(=O)C2[C@@H]2C(=O)c3c(O)cc(O)cc3O[C@@H]2c2ccc(OC)cc2)cc1 (some centres undefined),14.1,.,9.8,58.1*
Cc1ccc(Nc2c([N+](=O)[O-])ccc3nonc23)c(C)c1,-7.0,-6.9,-2.5,-2.6
C=CCn1c(O)c(C2=c3ccccc3=NC2=O)c2ccccc21,-3.1,-7.1,-11.3,21.4
O=C(/C=C/c1cccnc1)c1ccc(NC(=O)c2cccc(Br)c2)cc1,25.9*,10.9,7.7,7.1
COc1ccc(S(=O)(=O)c2c(N)n(Cc3ccco3)c3nc4ccccc4nc23)cc1,11.3,34.3*,17.0,29.4
O=C(O)CCN1C(=O)/C(=C/c2cn(-c3ccccc3)nc2-c2cccs2)SC1=S,-18.5,30.7*,-7.8,30.8
Cc1nc(SCC(=O)NCc2ccco2)c2c3c(sc2n1)CCCC3,1.8,10.1,-7.5,1.2
Cc1cccc(NS(=O)(=O)c2nnc(NC(=O)c3cccc(C)c3)s2)c1,-15.5,0.3,-0.6,18.0
COc1ccc(OC)c(NC(=O)CSc2nnc(N)s2)c1,3.2,2.6,-3.6,-0.4
C[C@H](CO)N1C[C@H](C)[C@@H](CN(C)Cc2ccc(Cl)c(Cl)c2)Oc2c(NS(=O)(=O)c3ccc(F)cc3)cccc2C1=O,30.9*,-4.4,1.2,4.7
c1cc2c(cc1Nc1nc(-c3ccc4c(c3)OCO4)cs1)OCCO2,2.5,40.2*,-0.3,13.3
Cc1c(Cl)cccc1NS(=O)(=O)c1ccc2c(c1)C1C=CCC1C(c1ccc(C(=O)O)cc1)N2 (centres undefined),.,33.6*,.,.
CCC(CC)C(=O)N(C)c1c(C)nc2c(OCc3ccc(OC(F)F)cc3)cccn12,0.7,-2.4,-5.6,-1.6
SMILES,ASAP1 GAP inh,NadD inh,ARFGAP1 inh,rCAG RNA binder
N#CCC[C@@H]1CC[C@]2(CCCN(Cc3ccc(Br)cc3)C2)O1,.,.,.,1.6
COc1ccccc1C(=O)NC1CCCCN(Cc2ccc(OC(F)(F)F)cc2)C1=O (centres undefined),.,.,.,0.7
O=C(NC(Cc1ccccc1)C(=O)O)/C(=C\c1ccco1)NC(=O)c1ccccc1 (centres undefined),10.7,3.0,0.9,12.6
Cc1ccc(S(=O)(=O)C(C#N)c2nc3ccccc3nc2N2CC(C)OC(C)C2)cc1C (centres undefined),7.4,13.4,-2.0,39.2*
Cc1ccc(Nc2ncccc2C(=O)NCc2cccs2)c(C)c1,6.8,-0.7,23.6,-0.4
O=c1c2cc3cc(Cl)ccc3nc2ncn1N1CCCCC1,.,.,.,2.2
Oc1c(Br)cc(Br)cc1CNc1cccc2cccnc12,1.2,57.2*,4.4,30.7
CCOC(=O)CSc1nnc(-c2cc(OC)c(OC)c(OC)c2)o1,-4.9,2.7,0.2,-6.0
CCCC(=O)Nc1ccc(S(=O)(=O)Nc2nccs2)cc1,3.2,-0.2,15.0,1.4
C=CCn1c(CNC(=O)c2ccccc2F)nnc1SCC(=O)N1CCOCC1,-10.2,-5.2,0.5,-3.0
COC(=O)[C@]12C[C@H](CC(=O)NCC34CC5CC(CC(C5)C3)C4)C(=O)N(Cc3ccc(Cl)cc3Cl)C1=C[C@H](C1CCCC1)O[C@@H]2C,.,.,.,9.2
C=CC(=O)Nc1cccc(Oc2ccnc3[nH]ccc23)c1,.,58.9*,.,.
CCC(=O)OC1(C)C(=O)C2=COC(c3ccc(OC)cc3)=CC2=C(Br)C1=O (centres undefined),-3.0,3.9,-19.4,15.8
Cc1ccc(NC2C(=O)NC(=O)NC2=O)cc1,31.8*,-0.4,16.7,1.2
COc1ccc2c(c1)C1C=CCC1C(c1cc3c(cc1Br)OCO3)N2 (centres undefined),17.4,44.4*,0.8,12.4
COc1cc(/C=N/Nc2cccc(C)c2)cc(Br)c1O,8.0,26.0*,8.0,26.1
Cc1cc(/C=C\c2ccc3cc(N(C)C)ccc3[n+]2C)c(C)n1-c1ccccc1,.,74.2*,.,.
O=C(Cc1ccccc1)N/N=C/c1cc(Br)c(Br)o1,27.0*,0.8,18.2,2.2
O=C(O)CCCCCN1C(=O)/C(=C\c2cn(-c3ccccc3)nc2-c2cccs2)SC1=S,-7.6,31.6*,-5.6,20.1
O=C1N=C(N2CCN(c3cccc4ccccc34)CC2)S/C1=C/c1cccs1,-2.5,28.0*,-1.0,5.5
Cc1cc(N)ccc1N1CCCC1,.,70.0*,.,.
CCOC(=O)c1cc(-c2ccccc2)sc1NC(=O)COC(=O)c1ccc(Cl)c(S(N)(=O)=O)c1,.,41.9*,.,.
CCOC(=O)N1CCN(S(=O)(=O)c2ccc(C(=O)NNc3nc4c(C)cccc4s3)cc2)CC1,-6.7,13.8,-4.9,75.5*
CCOC(=O)Cc1nc(N2CCCN(C(C)=O)CC2)c2c(C)c(C(=O)OCC)sc2n1,.,.,.,4.1
COC(=O)C1CN(Cc2ccc(F)cc2)CCS(=O)(=O)N1Cc1ccccc1 (centres undefined),.,.,.,3.0
Nc1nc2ccc([N+](=O)[O-])cc2[nH]1,-17.8,-0.2,14.8,2.2
COc1cccc(/C=N/n2nnc3c(cnn3-c3ccccc3)c2=O)c1,1.3,-3.6,5.2,2.8

# High-throughput results (PubChem)
